Measured values collected from several papers.
Compare with care: the assays were run in different laboratories.
4-aminobutyrate aminotransferase, mitochondrial: 4-aminobutyrate aminotransferase, mitochondrial (Homo sapiens, UniProt P80404)
P2RX7: P2X purinoceptor 7 (P2RX7, Homo sapiens, UniProt Q99572)
DCAF1: DDB1- and CUL4-associated factor 1 (DCAF1, Homo sapiens, UniProt Q9Y4B6)

SMILES | target | assay | conditions | endpoint | result
N[C@H]1CC(C(=O)O)=CC(F)(F)C1 | 4-aminobutyrate aminotransferase, mitochondrial | enzyme activity, inhibitor |  | kinact/KI | 2 M⁻¹ s⁻¹
O=C(c1ccc(I)cc1)N1CCC(n2cncc2-c2ccc(OS(=O)(=O)c3cccc4cnccc34)cc2)CC1 | P2RX7 | ligand displacement, radioligand | 1 µM, cell membranes | inhibition | > 70%
COc1ccccc1C(=O)/C=C/c1cn(Cc2cn(-c3ccnc4cc(Cl)ccc34)nn2)c2ccccc12 | Calcium-dependent protein kinase 1 (CDPK1, Plasmodium falciparum, UniProt P62344) | enzyme activity, inhibitor, ADP detection | 5 µM | inhibition | 88.3%
C=CC(=O)N1CCC(COCC(=O)N2CCN(c3nc(-c4cnc(N)nc4C(F)F)nc(N4CCOC[C@@H]4C)n3)CC2)CC1 | Ribosomal protein S6 kinase alpha-4, N-terminal kinase domain (RPS6KA4, Homo sapiens, UniProt O75676) | binding, competition with immobilised ligand | 1 µM | remaining binding | 93%
C[C@@H]1CN(c2ccc(-c3cc(C(=O)NCCOCCOCCOCCOCCNC(=O)Cn4cc(-c5[nH]cc(C(=O)N[C@@H](CC(N)=O)c6ccc(F)c(Cl)c6)c5-c5ccc(Cl)cc5F)cn4)ccc3F)cc2NC(=O)c2c[nH]c(=O)cc2C(F)(F)F)C[C@H](C)N1C | DCAF1 | thermal stability, DSF | 5.5 µM | ΔTm | 8 °C
CNc1ncc2c(/C=C/C(=O)N3CCC(OC)CC3)nn(Cc3cccc(C(F)(F)F)c3)c2n1 | Mitogen-activated protein kinase kinase kinase 11 (MAP3K11, Homo sapiens, UniProt Q16584) | enzyme activity, inhibitor, radiometric | 1 µM | remaining activity | 97%
Cc1nn(CCc2ccccc2)c2ncc(C(=O)NCc3cccnc3)c(Cl)c12 | Prolyl endopeptidase (PREP, Homo sapiens, UniProt P48147) | enzyme activity, inhibitor, fluorescence |  | kinact | 0.000233 s⁻¹
C[C@@H]1CN(c2ccc(-c3cc(C(=O)NCCOCCOCCOCCOCCOCCOCCNC(=O)/C=C/c4[nH]cc(C(=O)N[C@@H](CC(N)=O)c5ccc(F)c(Cl)c5)c4-c4ccc(Cl)cc4F)ccc3F)cc2NC(=O)c2ccc(F)cc2C(F)(F)F)C[C@H](C)N1C | DCAF1 | thermal stability, DSF | 5.5 µM | ΔTm | 5.3 °C
Cc1cc(NC(=O)c2cccc(NC(=O)/C=C/CN(C)C)c2)ccc1Nc1nccc(-c2cccnc2)n1 | Interleukin-1 receptor-associated kinase 1 (IRAK1, Homo sapiens, UniProt P51617) | binding, competition with immobilised ligand | 1 µM | remaining binding | 11%
Cc1cc([C@@H](C)Nc2ccccc2C(=O)O)c2nc(N3CCC(F)(F)CC3)c(C#N)c(=O)n2c1 | Hepatocyte growth factor receptor (MET, Homo sapiens, UniProt P08581) | binding, competition with immobilised ligand | 1 µM | remaining binding | 100%
O=C(c1ccc(Br)cc1)N1CCC(n2cncc2-c2ccc(OS(=O)(=O)c3cccc4cnccc34)cc2)CC1 | P2RX7 | ligand displacement, radioligand | 1 µM, cell membranes | inhibition | > 70%
COc1cc(-c2cncc3c2CN(C)Cc2cc(N4CCNCC4)ccc2-3)cc(OC)c1OC | Hepatocyte growth factor receptor (MET, Homo sapiens, UniProt P08581, Y1230H) | enzyme activity, inhibitor | 1 µM | remaining activity | 86%
N[C@H]1C=C(C(=O)O)CC(F)(F)C1 | 4-aminobutyrate aminotransferase, mitochondrial | enzyme activity, inhibitor |  | kinact/KI | 2.83 M⁻¹ s⁻¹
